The results in this text go back to ChEMBL document CHEMBL1154548, “Synthesis and initial evaluation of novel, non-peptidic antagonists of the alpha(v)-integrins alpha(v)beta(3) and alpha(v)beta(5)” (Bioorg Med Chem Lett, 2009).

Structures are written as SMILES.

Usually IC50 stands for the concentration needed to halve the response being measured. For orientation: Papp means the rate of passage across a membrane or cell layer, normalised by area and donor concentration.

In one data set the target is Integrin alpha-V (Homo sapiens, UniProt P06756+P18084). In words: Binding affinity to human integrin alphavbeta5 receptor by TRF assay. In short, it runs like this: (§1)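 Wells were coated with αvβ3 or αvβ5 overnight at 4 °C in buffer A (50 mM Tris–HCl pH 7.4, 100 mM NaCl, 1 mM each MgCl₂, CaCl₂, MnCl₂), then blocked with 1% BSA for 1 h at RT. Compound and 20 nM Eu³⁺-vitronectin in buffer A plus DTPA and 0.05% BSA were added for 1 h at RT. Wells were washed, enhancement solution was added for 10 min with shaking, and time-resolved fluorescence was read.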
Sequence of Integrin alpha-V (P06756 whole entry, one chain of several): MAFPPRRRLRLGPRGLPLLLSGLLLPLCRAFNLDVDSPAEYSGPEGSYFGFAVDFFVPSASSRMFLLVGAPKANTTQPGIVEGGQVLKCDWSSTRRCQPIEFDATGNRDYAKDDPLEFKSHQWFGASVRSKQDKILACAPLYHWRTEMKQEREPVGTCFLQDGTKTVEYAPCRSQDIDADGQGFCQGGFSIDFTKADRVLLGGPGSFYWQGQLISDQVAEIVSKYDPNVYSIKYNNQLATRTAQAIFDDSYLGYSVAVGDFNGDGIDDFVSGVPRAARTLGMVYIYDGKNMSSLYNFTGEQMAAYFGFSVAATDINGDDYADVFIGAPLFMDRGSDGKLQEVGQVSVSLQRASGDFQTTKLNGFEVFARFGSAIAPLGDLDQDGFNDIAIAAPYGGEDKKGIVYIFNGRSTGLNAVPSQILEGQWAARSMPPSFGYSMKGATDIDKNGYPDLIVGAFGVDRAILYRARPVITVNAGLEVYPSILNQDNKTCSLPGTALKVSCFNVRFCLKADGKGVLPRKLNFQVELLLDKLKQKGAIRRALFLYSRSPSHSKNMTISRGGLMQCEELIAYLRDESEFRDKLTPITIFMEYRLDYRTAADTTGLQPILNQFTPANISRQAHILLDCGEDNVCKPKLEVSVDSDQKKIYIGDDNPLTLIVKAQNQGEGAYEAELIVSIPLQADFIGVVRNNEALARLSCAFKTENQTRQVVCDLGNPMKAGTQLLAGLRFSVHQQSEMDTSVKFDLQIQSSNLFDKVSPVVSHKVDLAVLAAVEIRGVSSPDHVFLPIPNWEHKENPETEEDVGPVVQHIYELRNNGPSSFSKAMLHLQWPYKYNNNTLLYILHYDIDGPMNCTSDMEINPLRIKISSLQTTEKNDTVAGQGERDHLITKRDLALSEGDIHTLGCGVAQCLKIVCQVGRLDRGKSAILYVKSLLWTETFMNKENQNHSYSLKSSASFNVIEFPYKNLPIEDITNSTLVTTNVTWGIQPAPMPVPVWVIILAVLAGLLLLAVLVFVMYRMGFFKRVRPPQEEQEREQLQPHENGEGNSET

Another data set addresses Integrin alpha-V/beta-3 (Homo sapiens, UniProt P05106+P06756). Nature of the data set: Binding affinity to human integrin alphavbeta3 receptor by TRF assay. In short, it runs like this: as §1
Data set [1] has as its target Integrin alpha-IIb/beta-3 (Homo sapiens, UniProt P05106+P08514). Nature of the data set: Binding affinity to human integrin […] receptor by TRF assay. It is filed as protein-complex assay. In short, it runs like this:
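Purified αIIbβ3 coated overnight at 4 °C in buffer A (50 mM Tris–HCl pH 7.4, 100 mM NaCl, 1 mM each MgCl₂, CaCl₂, MnCl₂), then blocked with 1% BSA for 1 h at RT. Compound plus 20 nM Eu³⁺-fibrinogen in buffer A with DTPA and 0.05% BSA, 1 h at RT. After washing, enhancement solution was added for 10 min with shaking and time-resolved fluorescence was read.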

Data set [2] deals with HUVEC. Nature of the data set: Inhibition of FGF-induced HUVEC proliferation after 48 hrs. It is filed as functional, cell-based. The conditions noted are these: Homo sapiens. In short, it runs like this: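 HUVEC were seeded at 1000 cells/well in complete EBM-2 and cultured 24 h at 37 °C with 5% CO₂. Medium was replaced with EBM-2 containing 2% FBS, 3 ng/mL FGF and compound, and cells were grown a further 48 h. Cells were fixed in glutaraldehyde, stained with crystal violet, destained in acetic acid and read by absorbance at 595. Means of two experiments with SD.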

Data set [3] can be described thus: Apparent permeability across human Caco-2 cells. It counts as ADME, cell-based. A general note: Caco-2 cells form a polarised layer with tight junctions and transporters.
Data set [4] concerns HUVEC. In words: Inhibition of HUVEC migration after 4 hrs. It counts as functional, cell-based. The following applies: Homo sapiens. In short, it runs like this: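 Boyden-chamber filters were coated with vitronectin in HEPES/NaCl/divalent-cation buffer for 1 h at 37 °C, then blocked with 2% BSA for 1 h. HUVEC were added to the upper chamber at 20,000/well in migration buffer with or without compound and incubated 4 h at 37 °C. Non-migrated cells were removed; migrated cells were fixed, stained with crystal violet, photographed and quantified. Means of two experiments with SD.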

Data set [5] relates to HUVEC. In words: Inhibition of VEGF-induced HUVEC proliferation after 48 hrs. It is filed as functional, cell-based. The conditions noted are these: Homo sapiens.

Sequence of Integrin alpha-IIb/beta-3 (P05106 27-788 limits assumed): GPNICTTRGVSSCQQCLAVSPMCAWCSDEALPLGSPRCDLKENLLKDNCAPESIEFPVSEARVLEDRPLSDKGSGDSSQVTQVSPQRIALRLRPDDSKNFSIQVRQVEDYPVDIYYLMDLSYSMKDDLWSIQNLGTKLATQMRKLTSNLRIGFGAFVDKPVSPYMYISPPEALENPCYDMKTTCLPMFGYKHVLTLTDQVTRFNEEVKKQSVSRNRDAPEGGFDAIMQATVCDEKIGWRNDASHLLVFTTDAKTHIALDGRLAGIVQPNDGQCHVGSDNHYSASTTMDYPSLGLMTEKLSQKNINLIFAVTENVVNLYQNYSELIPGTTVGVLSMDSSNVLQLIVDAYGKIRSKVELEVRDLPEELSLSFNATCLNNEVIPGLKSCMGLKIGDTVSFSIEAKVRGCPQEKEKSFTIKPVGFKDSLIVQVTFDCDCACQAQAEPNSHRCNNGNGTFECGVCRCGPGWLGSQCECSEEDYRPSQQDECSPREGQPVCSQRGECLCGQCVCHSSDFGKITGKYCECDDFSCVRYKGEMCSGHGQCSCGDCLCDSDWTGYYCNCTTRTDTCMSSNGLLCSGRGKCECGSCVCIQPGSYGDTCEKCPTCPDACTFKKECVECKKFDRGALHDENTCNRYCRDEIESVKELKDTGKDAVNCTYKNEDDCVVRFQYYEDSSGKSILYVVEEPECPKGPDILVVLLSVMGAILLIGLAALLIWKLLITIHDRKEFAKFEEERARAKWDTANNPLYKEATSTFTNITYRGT
Sequence of Integrin alpha-IIb/beta-3 (P08514 32-887 limits assumed): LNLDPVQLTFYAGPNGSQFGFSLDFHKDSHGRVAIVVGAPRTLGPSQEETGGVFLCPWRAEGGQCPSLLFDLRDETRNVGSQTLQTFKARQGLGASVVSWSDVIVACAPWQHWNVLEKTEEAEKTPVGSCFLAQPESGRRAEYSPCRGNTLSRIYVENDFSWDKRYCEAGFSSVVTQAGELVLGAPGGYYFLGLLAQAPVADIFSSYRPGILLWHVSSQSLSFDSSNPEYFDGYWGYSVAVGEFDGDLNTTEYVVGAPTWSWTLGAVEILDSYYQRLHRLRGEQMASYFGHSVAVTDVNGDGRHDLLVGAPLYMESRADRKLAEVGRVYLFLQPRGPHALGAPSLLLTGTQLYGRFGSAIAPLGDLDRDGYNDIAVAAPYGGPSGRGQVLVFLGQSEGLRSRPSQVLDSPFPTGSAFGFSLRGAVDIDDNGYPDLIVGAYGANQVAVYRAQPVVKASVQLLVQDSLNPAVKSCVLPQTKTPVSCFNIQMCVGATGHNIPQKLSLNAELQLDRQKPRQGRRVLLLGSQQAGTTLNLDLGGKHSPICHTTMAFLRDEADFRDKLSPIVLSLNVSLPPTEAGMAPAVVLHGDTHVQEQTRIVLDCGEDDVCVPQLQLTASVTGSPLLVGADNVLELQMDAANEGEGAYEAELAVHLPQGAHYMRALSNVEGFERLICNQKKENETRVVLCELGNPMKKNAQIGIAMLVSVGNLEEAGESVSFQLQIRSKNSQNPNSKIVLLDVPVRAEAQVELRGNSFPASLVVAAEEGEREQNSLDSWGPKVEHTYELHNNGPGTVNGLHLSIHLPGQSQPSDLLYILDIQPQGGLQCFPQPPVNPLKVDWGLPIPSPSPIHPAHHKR
Sequence of Integrin alpha-IIb/beta-3 (P08514 891-1039 limits assumed): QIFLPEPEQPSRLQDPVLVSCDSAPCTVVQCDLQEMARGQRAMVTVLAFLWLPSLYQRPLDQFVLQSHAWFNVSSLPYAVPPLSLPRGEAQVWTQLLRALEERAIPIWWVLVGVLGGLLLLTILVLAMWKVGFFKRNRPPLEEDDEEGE
Sequence of Integrin alpha-V/beta-3 (P05106 27-788 limits assumed): as the sequence (P05106 27-788 limits assumed) above
Sequence of Integrin alpha-V/beta-3 (P06756 31-889 limits assumed): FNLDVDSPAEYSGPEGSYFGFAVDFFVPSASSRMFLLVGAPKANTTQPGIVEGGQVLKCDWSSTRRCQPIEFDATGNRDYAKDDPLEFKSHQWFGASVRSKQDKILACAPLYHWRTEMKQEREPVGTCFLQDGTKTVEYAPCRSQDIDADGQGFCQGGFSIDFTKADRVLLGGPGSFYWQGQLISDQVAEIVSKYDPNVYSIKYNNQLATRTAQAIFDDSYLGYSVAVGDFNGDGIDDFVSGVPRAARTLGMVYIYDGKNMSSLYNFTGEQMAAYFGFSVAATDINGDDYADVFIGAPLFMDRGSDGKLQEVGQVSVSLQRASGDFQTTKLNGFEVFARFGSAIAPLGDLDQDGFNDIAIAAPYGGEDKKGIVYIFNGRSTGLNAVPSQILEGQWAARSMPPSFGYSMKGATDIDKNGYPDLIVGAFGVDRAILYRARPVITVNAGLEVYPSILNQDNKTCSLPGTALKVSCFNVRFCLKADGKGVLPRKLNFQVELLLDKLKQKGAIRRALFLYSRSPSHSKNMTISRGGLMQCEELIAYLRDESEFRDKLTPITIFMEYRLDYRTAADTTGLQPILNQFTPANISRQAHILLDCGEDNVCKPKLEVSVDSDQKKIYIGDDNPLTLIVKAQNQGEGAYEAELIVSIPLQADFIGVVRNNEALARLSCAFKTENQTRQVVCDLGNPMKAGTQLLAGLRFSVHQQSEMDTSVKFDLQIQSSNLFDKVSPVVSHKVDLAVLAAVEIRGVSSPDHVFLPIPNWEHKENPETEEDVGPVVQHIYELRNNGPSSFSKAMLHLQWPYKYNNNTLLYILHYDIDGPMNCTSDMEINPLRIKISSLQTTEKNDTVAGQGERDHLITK
Sequence of Integrin alpha-V/beta-3 (P06756 891-1048 limits assumed): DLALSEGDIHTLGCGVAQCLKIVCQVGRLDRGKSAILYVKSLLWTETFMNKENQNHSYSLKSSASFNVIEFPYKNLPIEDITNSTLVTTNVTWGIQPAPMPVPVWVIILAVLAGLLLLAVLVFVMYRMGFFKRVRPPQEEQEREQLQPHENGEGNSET

On to `Cn1c(N)nc2c(Oc3ccc(C(=O)NCCC(=O)O)cc3)cccc21`, for which the IC50 at Integrin alpha-V was found to be 2050 nM; on Integrin alpha-V/beta-3, 230 nM.

As for `Cn1c(N)nc2c(Oc3ccc4c(c3)CN(CCC(=O)O)C4=O)cccc21`, the IC50 is > 10000 nM in data set [1], 4800 nM at Integrin alpha-V and 180 nM at Integrin alpha-V/beta-3.

Regarding `Cn1c(N)nc2c(Oc3ccc4c(c3)CCN(CCC(=O)O)C4=O)cccc21`, the half-inhibitory concentration (IC50) is > 10000 nM in data set [1], 600 nM at Integrin alpha-V and 39 nM at Integrin alpha-V/beta-3.

Consider `O=C(O)CCN1CCc2cc(Oc3cccc4c3nc3n4CCCN3)ccc2C1=O`, for which the IC50 in data set [1] worked out at 6300 nM; at Integrin alpha-V it was 310 nM; on Integrin alpha-V/beta-3 it was 7 nM.

Take `O=C(O)CC(c1ccc2c(c1)OCO2)N1CCc2cc(Oc3cccc4c3nc3n4CCCN3)ccc2C1=O` (stereo not given): the 50% inhibitory concentration (IC50) came out at 167 nM in data set [1]; 14 nM at Integrin alpha-V; 2900 nM in the data set on HUVEC [2]; 2 nM on Integrin alpha-V/beta-3; 40 nM in the data set on HUVEC [4]; 1100 nM with HUVEC [5]. Also, in data set [3], the Papp was determined as 8.96 ×10⁻⁶ cm/s.

Take `O=C(O)CC(c1cccnc1)N1CCc2cc(Oc3cccc4c3nc3n4CCCN3)ccc2C1=O` (stereo not given): the 50% inhibitory concentration (IC50) was determined as 323 nM in data set [1]; 5 nM at Integrin alpha-V; 1100 nM with HUVEC [2]; 1 nM at Integrin alpha-V/beta-3; 37 nM with HUVEC [4]; 4300 nM in the data set on HUVEC [5].

With `Cn1c(N)nc2c(Oc3ccc4c(c3)CCCN(CCC(=O)O)C4=O)cccc21`, the results for the IC50 (in data set [1]; at Integrin alpha-V; on Integrin alpha-V/beta-3) were > 10000 nM, 4300 nM and 370 nM, respectively.

On to `CC(C)[C@@H]1NC(=O)[C@@H](Cc2ccccc2)NC(=O)[C@H](CC(=O)O)NC(=O)CNC(=O)[C@H](CCCN=C(N)N)NC1=O` [CYCLORGDFV], for which the half-maximal inhibitory concentration (IC50) with HUVEC [2] is 3100 nM; in the data set with HUVEC [4], 530 nM; with HUVEC [5], 4500 nM.
